The list is not random: actives were taken first. Their share in the collection is about 1.9%.
TDP2 inh = blocks human TDP2 phosphodiesterase activity; O95551; recombinant TDP2, T5PNP hydrolysis, p-nitrophenol absorbance 415 nm; inhibition, % at 12.8 µM; 370,000 tested, 0.34% active;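 active = inhibition above the mean of all tested compounds plus 3 SD, set per campaign, cut at about 25% in these data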;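 note: 0% = DMSO with enzyme and 100% = buffer with substrate but no TDP2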
Target sequence (O95551 whole entry, looked up): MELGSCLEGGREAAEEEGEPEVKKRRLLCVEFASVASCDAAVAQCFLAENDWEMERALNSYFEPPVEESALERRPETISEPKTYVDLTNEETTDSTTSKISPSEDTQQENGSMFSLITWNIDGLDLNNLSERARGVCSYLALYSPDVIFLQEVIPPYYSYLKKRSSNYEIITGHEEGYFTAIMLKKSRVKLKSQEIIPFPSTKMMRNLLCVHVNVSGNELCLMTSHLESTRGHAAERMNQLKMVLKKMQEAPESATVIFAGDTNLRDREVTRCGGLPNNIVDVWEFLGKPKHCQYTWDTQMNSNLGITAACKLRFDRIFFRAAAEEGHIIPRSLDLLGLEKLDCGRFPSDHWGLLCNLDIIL
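System: recombinant human TDP2 / Amount: 120 nM TDP2 per well / Also added: 5 mM T5PNP chromogenic substrate / Doses: 12.8 µM single point, 1% DMSO / Incubation: 2 h at 37 °C / Detection: p-Nitrophenol epi absorbance / Evaluation: % inhibition relative to enzyme-containing and enzyme-free wells / Repeats: singlicate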
MBD2 inh = blocks human MBD2 binding to methylated DNA | AID 686964 | Q9UBB5 | inhibition, % at 4.4 µM | TR-FRET, MBD2 binding to methylated oligonucleotide | 370,000 tested, 0.31% active; in the data active = inhibition above about 13%
CASP6 VEID inh = caspase-6 (human) enzyme inhibition | P55212 | purified caspase-6, Z-VEID-R110 cleavage fluorescence | inhibition, % at 12.5 µM | 350,000 tested, 0.53% active;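 active = mean inhibition across replicates at least about 35%, with every replicate also reaching that limit, limit read from the data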;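 note: 0% = median of neutral control wells and 100% = no fluorescence left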
Target sequence (P55212 24-179 limits assumed): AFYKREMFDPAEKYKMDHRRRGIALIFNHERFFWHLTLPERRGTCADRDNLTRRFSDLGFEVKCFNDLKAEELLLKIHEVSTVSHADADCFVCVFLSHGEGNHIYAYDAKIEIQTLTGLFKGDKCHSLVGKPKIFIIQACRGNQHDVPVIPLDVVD
Target sequence (P55212 194-293 limits assumed): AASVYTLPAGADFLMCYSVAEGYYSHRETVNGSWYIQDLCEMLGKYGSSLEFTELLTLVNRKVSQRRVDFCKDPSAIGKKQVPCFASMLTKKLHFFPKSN
NSD2 inh = inhibitors of human histone methyltransferase NSD2; NSD2 peptide methylation, AlphaScreen, 120 min; inhibition, % at 12.5 µM; 310,000 tested, 0.54% active; AID 743445; in the data active = inhibition above about 50%
LEDGF integ inh = blocks HIV-1 LEDGF/p75-dependent DNA integration. TR-FRET IN-LEDGF/p75 DNA integration, Eu/Cy5. inhibition, % at 3.7 µM. 370,000 tested, 0.64% active;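 active = inhibition above the screen-wide mean plus 3 SD, cut at about 13% in these data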;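 note: signal is the Cy5 over europium emission ratio at 671 and 618 nm; 0% = plate median of compound wells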
UHRF1 binding = UHRF1 methyl-DNA binding inhibition; inhibition, % at 4.4 µM; Q96T88; 370,000 tested, 0.75% active; UHRF1 binding to methylated oligo, TR-FRET; AID 687016; in the data active = inhibition above about 21%;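 note: UHRF1 SRA domain binding a hemimethylated CpG hairpin DNA probe; 0% = median of test compound wells and 100% = reference inhibitor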
Alpha artifact = interferes with AlphaScreen signal, flagging NSD2 false positives. shares compounds with NSD2 inh. AlphaScreen artifact counterscreen, preloaded methylated H4 peptide. AC35, µM (doses to about 10 µM), without a hit: at the highest dose activity change, negative = signal loss. 1,500 tested, 9.4% active. AID 1053174; call rule not given here
* marks the source's active call; other numbers are inactive results.

What do the screens show for `Cc1cc(=O)n(-c2ccc3ccccc3n2)[nH]1`?
TDP2 inh: 5; MBD2 inh: -9; NSD2 inh: 86*; LEDGF integ inh: 5; UHRF1 binding: -7; Alpha artifact: -5%

Results for CN1CCN(C(=O)C[C@H]2CC[C@H]3[C@@H](COC[C@@H](O)CN3C(=O)C3CCOCC3)O2)CC1 ?
CASP6 VEID inh: 1

How did C[C@@H]1CN([C@@H](C)CO)C(=O)c2cccc(NS(=O)(=O)c3cn(C)cn3)c2O[C@@H]1CN(C)C(=O)Nc1ccccc1 do in these assays?
CASP6 VEID inh: -2

What do the screens show for `C[C@@H]1CN([C@H](C)CO)C(=O)c2cc(NC(=O)Nc3ccc(C(F)(F)F)cc3)ccc2O[C@@H](C)CCCCO[C@@H]1CN(C)S(=O)(=O)c1cccs1`?
CASP6 VEID inh: 2

What do the screens show for `CC1(C)NC(=O)N(CCOCCOc2c(Cl)cc(Cl)cc2Cl)C1=O`?
TDP2 inh: 9; MBD2 inh: 1; NSD2 inh: 125*; LEDGF integ inh: -1; UHRF1 binding: 0; Alpha artifact: -5%

What do the screens show for `C[C@H]1CCCCO[C@H](CN(C)Cc2ccncc2)[C@@H](C)CN([C@@H](C)CO)C(=O)c2cc(NC(=O)Nc3ccc4c(c3)OCO4)ccc2O1`?
CASP6 VEID inh: -2

Results for CC1CCCN(C(=O)Cn2nnc(-c3ccc(F)cc3)n2)C1 (configuration not stated) ?
TDP2 inh: -2; MBD2 inh: 5; CASP6 VEID inh: 2; LEDGF integ inh: -1; UHRF1 binding: 1

Results for O=C(CN1CCOCCOCCN(CC(=O)Nc2ccccc2)CCOCC1)Nc1ccccc1 ?
TDP2 inh: 15; MBD2 inh: -2; NSD2 inh: 166*; LEDGF integ inh: -2; UHRF1 binding: -1; Alpha artifact: 0%

Results for Cc1cccc(Nc2nnc(-c3ccc(N4CCOCC4)c([N+](=O)[O-])c3)c3ccccc23)c1 ?
TDP2 inh: -6; MBD2 inh: -7; CASP6 VEID inh: 1; NSD2 inh: 53*; LEDGF integ inh: -2; UHRF1 binding: -3; Alpha artifact: -10%

What do the screens show for `CN(CCc1ccccc1)C(=O)c1cccc(NC(=O)Cc2cccc(NC(=O)C3CCN(C(=O)C4CCCC4)CC3)c2)c1`?
TDP2 inh: -2; MBD2 inh: 4; CASP6 VEID inh: 3; LEDGF integ inh: 1; UHRF1 binding: -3

How did CN(C)/C=C1\C=C2C(=O)c3ccccc3N2C1=O do in these assays?
TDP2 inh: 8; MBD2 inh: -13; CASP6 VEID inh: -1; NSD2 inh: 144*; LEDGF integ inh: 2; UHRF1 binding: -38; Alpha artifact: -3%

What do the screens show for `N#Cc1c(SCC(=O)OCc2ccccc2)nsc1SCC(=O)OCc1ccccc1`?
TDP2 inh: 10; MBD2 inh: 1; CASP6 VEID inh: -5; NSD2 inh: 126*; LEDGF integ inh: 2; UHRF1 binding: -3; Alpha artifact: -4%

Results for Cc1ccc2[nH]c3c(c2c1)CN(C(=O)CN(C)CC1OCCO1)CC3 ?
TDP2 inh: 20; MBD2 inh: -3; NSD2 inh: 64*; LEDGF integ inh: 2; UHRF1 binding: 0; Alpha artifact: -5%

What do the screens show for `COC(=O)C[C@H]1CC[C@@H](NS(=O)(=O)c2ccccc2F)[C@H](CO)O1`?
CASP6 VEID inh: 3

What do the screens show for `CC(=O)N1CCN(C2=Nc3cccc4cccc2c34)CC1`?
TDP2 inh: 6; MBD2 inh: -9; LEDGF integ inh: 4; UHRF1 binding: -10

How did CCOC(=S)SCC(=O)Nc1nc(C)c(C)s1 do in these assays?
TDP2 inh: -2; MBD2 inh: -2; CASP6 VEID inh: 0; NSD2 inh: 51*; LEDGF integ inh: -8; UHRF1 binding: 4; Alpha artifact: -2%

How did CO[C@H]1CN(C)C(=O)c2ccc(NC(=O)NC(C)C)cc2OC[C@@H](C)N(CC2CC2)C[C@H]1C do in these assays?
CASP6 VEID inh: 0

What do the screens show for `c1coc(CNCCCN2CCOCC2)c1`?
TDP2 inh: 1; MBD2 inh: 6; NSD2 inh: 56*; LEDGF integ inh: -3; UHRF1 binding: 9; Alpha artifact: -4%

What do the screens show for `CSC1=NSC2=NC(=O)/C(=C\c3coc4ccccc4c3=O)C(=N)N12`?
TDP2 inh: -2; MBD2 inh: -1; CASP6 VEID inh: 7; NSD2 inh: 74*; LEDGF integ inh: 8; UHRF1 binding: -7; Alpha artifact: 1%

What do the screens show for `CC1CN(c2nc3c(c(=O)n(Cc4ccc(Cl)cc4)c(=O)n3C)n2C)CC(C)O1` (configuration not stated)?
TDP2 inh: 7; MBD2 inh: -6; CASP6 VEID inh: 0; NSD2 inh: 116*; LEDGF integ inh: 1; UHRF1 binding: 2; Alpha artifact: -1%

Results for COc1ccc2c3c(n(C)c2c1)[C@H](CO)N(C)CC31CN(C(=O)c2ccc3c(c2)OCO3)C1 ?
CASP6 VEID inh: 0

Results for C[C@H](O)C#Cc1cnc2c(c1)C(=O)N([C@@H](C)CO)C[C@@H](C)[C@@H](CN(C)C(=O)c1ccccc1)O2 ?
CASP6 VEID inh: 3

What do the screens show for `C[C@H](O)C#Cc1ccc2c(c1)O[C@H](CN(C)Cc1ccccn1)[C@H](C)CN([C@@H](C)CO)S2(=O)=O`?
CASP6 VEID inh: -1

How did CCN(CCNC(=O)C1CCCN(c2ncnc3c2nc2n3CCCCC2)C1)Cc1ccccc1 (configuration not stated) do in these assays?
TDP2 inh: 0; MBD2 inh: -2; CASP6 VEID inh: 7; NSD2 inh: 7; LEDGF integ inh: 2; UHRF1 binding: 1

How did CCNC(=O)C[C@@H]1CC[C@@H](NC(=O)NC2CCCCC2)[C@@H](CO)O1 do in these assays?
CASP6 VEID inh: 1

What do the screens show for `COc1cc(-c2nnn(Cc3ccccc3C)n2)cc(OC)c1OC`?
TDP2 inh: 5; MBD2 inh: 0; CASP6 VEID inh: 0; NSD2 inh: 54*; LEDGF integ inh: 0; UHRF1 binding: -2; Alpha artifact: -1%

How did C[C@H](CO)N1C[C@H](C)[C@@H](CN(C)C(=O)CN(C)C)Oc2ncc(/C=C/c3ccccc3)cc2C1=O do in these assays?
CASP6 VEID inh: -1

Results for Cc1n[nH]c(=S)n(NC(=O)CC(=O)Nn2c(=S)[nH]nc(C)c2=O)c1=O ?
TDP2 inh: -2; MBD2 inh: -5; CASP6 VEID inh: -6; NSD2 inh: -334; LEDGF integ inh: -33; UHRF1 binding: -12

From PubChem BioAssay
